Data reported in ChEMBL document CHEMBL4673250, “Analogs of nitrofuran antibiotics are potent GroEL/ES inhibitor pro-drugs” (Bioorg Med Chem, 2020).
Active and inactive are the calls of the source. The calls are words filed in the database; no cut-off is given here.

Columns and labels:
[1] = test system: Enterococcus faecium; test: Antibacterial activity against Enterococcus faecium ATCC 19434 assessed as reduction in bacterial growth by serial dilution method; assay type: functional, organism-based
[2] = test system: Staphylococcus aureus; test: Antibacterial activity against Staphylococcus aureus ATCC 25923 assessed as reduction in bacterial growth by serial dilution method; assay type: functional, organism-based
[3] = test system: Klebsiella pneumoniae; test: Antibacterial activity against Klebsiella pneumoniae ATCC 13883 assessed as reduction in bacterial growth by serial dilution method; assay type: functional, organism-based
[4] = test system: Acinetobacter baumannii; test: Antibacterial activity against Acinetobacter baumannii ATCC 19606 assessed as reduction in bacterial growth by serial dilution method; assay type: functional, organism-based; settings: ATCC 19606 = CIP 70.34 = JCM 6841
[5] = test system: Pseudomonas aeruginosa; test: Antibacterial activity against Pseudomonas aeruginosa ATCC 10145 assessed as reduction in bacterial growth by serial dilution method; assay type: functional, organism-based
[6] = test system: Enterobacter cloacae; test: Antibacterial activity against Enterobacter cloacae ATCC 13047 assessed as reduction in bacterial growth by serial dilution method; assay type: functional, organism-based
[7] = test system: Escherichia coli; test: Antibacterial activity against Escherichia coli assessed as reduction in bacterial growth by serial dilution method; assay type: functional, organism-based
Summary of the method: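 Liquid-culture proliferation in media supplemented with physiological free calcium and magnesium; cultures started at OD600 = 0.01, exposed to 8-point 3-fold dilution series (100 μM to 46 nM), grown to mid-log phase (OD600 ~0.4–0.6), then final OD600 read. E. coli strain NEB 5-alpha (DH5α derivative).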

[8] = target: T1, E. coli GroEL/ES (Escherichia coli, UniProt P0A6F5); test: Inhibition of Escherichia coli GroEL/ES-mediated refolding of the denatured malate dehydrogenase; assay type: protein-complex assay
Summary of the method: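 E. coli GroEL/ES-mediated refolding of denatured MDH as the reporter enzyme. IC50 values are averages from at least four replicates. […] GroEL tetradecamer is present at 50 nM during the refolding cycle. DMSO serves as the negative control.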

[9] = target: T1, E. coli GroEL/ES; test: Inhibition of Escherichia coli GroEL/ES-mediated refolding of the denatured malate dehydrogenase in presence of Escherichia coli type 1 NfsB nitroreductase; assay type: protein-complex assay
Summary of the method: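 GroEL/ES-dMDH refolding with 10 µg/mL E. coli NfsB added to the initial GroEL/ES-dMDH mix. After compound stamping, NADH (2.4 mM stock) is added and the mix is incubated 10 min at 37°C to bioactivate nitrofurans. Compounds during the refolding cycle span 83 µM to 38 nM (3-fold series).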

[10] = test system: FHC; test: Cytotoxicity against human FHC cells assessed as reduction in cell viability incubated for 48 hrs by alamar blue assay; assay type: cell-based
Summary of the method: (§1)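 Alamar Blue viability: cells grown to ~80–90% confluency, seeded 1,500 per well and cultured 24 h without compound, then compound added for a further 48 h; resazurin reagent added and fluorescence monitored over time.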

[11] = Cytotoxicity against human FHs74Int cells assessed as reduction in cell viability incubated for 48 hrs by alamar blue assay; assay type: cell-based; summary of the method: as §1
[12] = Selectivity index, ratio of CC50 for human FHC cells to EC50 for Escherichia coli; assay type: toxicity; settings: read-out: Ratio CC50/EC50
[13] = Selectivity index, ratio of CC50 for human FHs 74 cells to EC50 for Escherichia coli; assay type: toxicity; settings: read-out: Ratio CC50/EC50
[14] = test system: Escherichia coli; test: Antibacterial activity against Escherichia coli assessed as reduction in bacterial growth measured for 12 day serial passage incubated for 24 hrs by serial dilution method; assay type: functional, organism-based
Summary of the method: (§2)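 NEB 5-alpha E. coli (DH5α derivative); 12-day liquid-culture serial passage. Dilute culture (OD600 = 0.01) grown 24 h with inhibitors in dose-response, in duplicate. EC50 taken from OD600 readings. Each day, bacteria were sub-cultured from the well with the highest inhibitor concentration still reaching OD600 > 0.2. Resistant strains were retested in a follow-up 24 h proliferation assay after 4×12 h passages without inhibitor, and were cross-tested against the other inhibitors.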

[15] = test system: Escherichia coli; test: Antibacterial activity against Nitrofurantoin-resistant Escherichia coli assessed as reduction in bacterial growth measured for 12 day serial passage incubated for 24 hrs by serial dilution method; assay type: functional, organism-based; summary of the method: as §2
[16] = test system: Escherichia coli; test: Antibacterial activity against Nifuroxazide-resistant Escherichia coli assessed as reduction in bacterial growth measured for 12 day serial passage incubated for 24 hrs by serial dilution method; assay type: functional, organism-based; summary of the method: as §2
[17] = test system: Escherichia coli; test: Antibacterial activity against Escherichia coli harbouring NfsA and NfsB mutant assessed as reduction in bacterial growth measured for 12 day serial passage incubated for 24 hrs by serial dilution method; assay type: functional, organism-based; summary of the method: as §2
[18] = test system: Escherichia coli; test: Antibacterial activity against 5-chloro-N-[(5-nitro-2-furyl)methyleneamino]thiophene-2-carboxamide-resistant Escherichia coli assessed as reduction in bacterial growth measured for 12 day serial passage incubated for 24 hrs by serial dilution method; assay type: functional, organism-based; summary of the method: as §2

T1 sequence (P0A6F5 whole entry, looked up): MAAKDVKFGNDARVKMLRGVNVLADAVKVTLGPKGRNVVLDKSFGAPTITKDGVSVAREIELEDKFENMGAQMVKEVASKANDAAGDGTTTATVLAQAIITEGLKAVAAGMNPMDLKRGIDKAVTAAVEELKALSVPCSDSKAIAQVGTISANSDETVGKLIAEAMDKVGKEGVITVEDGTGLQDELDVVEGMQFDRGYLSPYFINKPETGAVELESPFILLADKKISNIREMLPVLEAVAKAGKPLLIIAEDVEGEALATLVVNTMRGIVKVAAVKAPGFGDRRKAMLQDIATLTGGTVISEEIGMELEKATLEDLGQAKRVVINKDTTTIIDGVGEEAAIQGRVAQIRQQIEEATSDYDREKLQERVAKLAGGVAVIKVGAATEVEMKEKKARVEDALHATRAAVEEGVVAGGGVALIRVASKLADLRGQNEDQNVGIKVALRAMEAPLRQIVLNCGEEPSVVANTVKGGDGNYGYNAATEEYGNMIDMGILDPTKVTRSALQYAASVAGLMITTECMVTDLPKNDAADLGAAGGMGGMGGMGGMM

| Compound | EC50 [1] [µM] | EC50 [2] [µM] | EC50 [3] [µM] | EC50 [4] [µM] | EC50 [5] [µM] | EC50 [6] [µM] | EC50 [7] [µM] | IC50 [8] [µM] | IC50 [9] [µM] | CC50 [10] [µM] | CC50 [11] [µM] | selectivity ratio [12] | selectivity ratio [13] | EC50 [14] [µM] | Activity [15] | Activity [16] | Activity [17] | Activity [18] |
| --- | --- | --- | --- | --- | --- | --- | --- | --- | --- | --- | --- | --- | --- | --- | --- | --- | --- | --- |
| O=C(N/N=C/c1ccc([N+](=O)[O-])o1)c1ccccc1 | 31 | 10 | 36 | > 100 | > 100 | > 100 | 2.1 | > 100 | 12 | > 100 | 94 | > 48 | 45 | – | – | – | – | – |
| COc1ccc(C(=O)N/N=C/c2ccc([N+](=O)[O-])o2)cc1 | 22 | 8.1 | > 100 | > 100 | > 100 | > 100 | 1.9 | 69 | 10 | > 100 | 75 | – | 40 | – | – | – | – | – |
| O=C1CN(/N=C/c2ccc([N+](=O)[O-])o2)C(=O)N1 [NITROFURANTOIN] | 38 | 27 | 40 | > 100 | > 100 | 36 | 0.69 | > 100 | 84 | > 100 | > 100 | – | – | 20 | inactive | inactive | inactive | inactive |
| CN(C)c1ccc(C(=O)N/N=C/c2ccc([N+](=O)[O-])o2)cc1 | > 100 | 34 | > 100 | > 100 | > 100 | > 100 | 10 | 26 | 12 | > 100 | 93 | > 10 | 9.3 | – | – | – | – | – |
| O=[N+]([O-])c1ccc(O)c2ncccc12 [NITROXOLINE] | 18 | 9.5 | 2.8 | 2.5 | 99 | 6.6 | 4 | – | – | – | – | – | – | – | – | – | – | – |
